# Compound activity deposited in PubChem by several laboratories.
# An excerpt weighted towards active compounds, which were near 5.6% of everything screened.
# aDG glyco act = alpha-DG glycosylation activation; Pro5-aDG cells, alpha-DG glycosylation AlphaScreen (IIH6); 0% Pro5, 100% B10-LARGE cell signal; activation, % at 10 µM; 360,000 tested, 0.22% active; AID 624168;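 active = activation of at least 8% versus controls, or a plate z-score of at least 8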;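 note: Pro5 are CHO cells carrying HIG-tagged alpha-DG that lacks glycosylation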
# UPR XBP1 act = activators of adaptive arm of unfolded protein response (XBP1). CHO-XBP1 luciferase reporter, IRE1-XBP1 UPR activation, luminescence; percent of tunicamycin response, DMSO as zero. activation, % at 20 µM. 330,000 tested, 0.33% active. AID 463104;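 active = versus positive control, 20 µM dose yields 30% or more activation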
#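 incubation = overnight seeding at 37 °C, 6 h compound treatment at 37 °C | assay system = CHO-XBP1 cells stably carrying IRE1-XBP1-driven luciferase reporter | input = 1000 cells per well | detection = luciferase luminescence | dosing = single point, 20 µM final compound, 1% DMSO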
# UPR CHOP act = apoptotic UPR (CHOP) activation; CHO-CHOP luciferase reporter, luminescence; percent of tunicamycin response over DMSO baseline; activation, % at 10 µM; 330,000 tested, 0.34% active;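 active = at 10 µM dose, activation of 40% or more, normalized to positive control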
#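 measured by = luciferase luminescence | assay system = CHO-CHOP cells, stable luciferase reporter of PERK-eIF2a-CHOP signalling | amount = 500 reporter cells seeded per well | timing = 6 h compound exposure at 37 °C after overnight seeding | controls = positive tunicamycin 10 µg/mL, negative DMSO alone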
# GRIN3A LBD mod = modulators (binders) of human NR3A ligand-binding domain; NR3A LBD differential scanning fluorimetry, Tm shift; 0% = protein alone, 100% = glycine-bound protein; Tm shift relative to glycine control, % at 25 µM; 340,000 tested, 2.5% active; AID 1259313;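 active = melting temperature shift of at least 10% of the positive control shift, at one fixed dose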
# CHOP inhibitor = CHOP inhibition in unfolded protein response; CHO-K1 CHOP-promoter luciferase, tunicamycin-induced, 15-18 h; inhibition, % at 10 µM; 220,000 tested, 3.8% active; AID 2732;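 active = compounds that reduced the stress-induced luciferase reporter signal by more than about 70% of percent inhibition, limit read from the data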
# MPTP inh = blocks calcium-induced mitochondrial swelling; isolated mouse mitochondria, Ca2+ swelling absorbance, 30 min; inhibition, % at 10 µM; 360,000 tested, 1.4% active;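 active = inhibition of 50% or more, scaled per plate between neutral and stimulator controls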
# MPTP counter = Rhodamine 123 counter-screen of mitochondrial pore hits; shares compounds with MPTP inh; isolated mitochondria, membrane potential, Rhodamine 123 fluorescence; inhibition, % at 10 µM; 5,000 tested, 78% active; in the data active = inhibition above about 22%
# MPTP abs DR = MPTP inhibition, dose response swelling confirmation | shares compounds with MPTP inh | isolated mitochondria swelling, absorbance | IC50, µM | 780 tested, 58% active; in the data active = IC50 below about 20 µM
# MPTP cs DR = counter-screen for mitochondrial permeability transition pore inhibitors, dose response | AID 651564 | 780 tested, 49% active | IC50, µM | shares compounds with MPTP inh | isolated mitochondria counterscreen, fluorescence read-out; in the data active = IC50 below about 80 µM
# A number is an active result; n = inactive; x = no result shown; + = active, no number.
SMILES,aDG glyco act,UPR XBP1 act,UPR CHOP act,GRIN3A LBD mod,CHOP inhibitor,MPTP inh,MPTP counter,others
CCCCCCC[C@@H](C/C=C/CCC(=O)O)OC,n,n,n,n,x,n,x,
Cn1c(-c2ccc(Br)o2)nc2cc(Br)ccc21,n,n,n,12.5,n,63.5,n,MPTP abs DR=n;MPTP cs DR=n
COCCCNC(=S)N(Cc1ccccc1)Cc1nc2ccccc2c(=O)[nH]1,n,n,n,n,n,n,x,
COCCCNC(=O)c1c(N)n(/N=C/c2cccnc2)c2nc3ccccc3nc12,n,n,n,n,n,+,n,
Cc1ccc(OCc2cc(C(=O)N3CCC(Oc4cccnc4)CC3)no2)cc1C,n,n,n,n,x,91,89,
O=C(C=Cc1cccnc1)c1ccccc1,n,x,x,n,x,n,x,
CCOc1ccc(S(=O)(=O)NCCC(=O)NCc2ccco2)cc1,n,n,n,n,n,n,x,
CCOc1ccc(NC(=O)Cn2nnc(-c3ccccc3NC(=O)CC)n2)cc1,n,n,n,n,n,n,x,
CCCC1(C(=O)OCC)NC(c2ccco2)C2C(=O)N(C)C(=O)C21 (stereo unspecified),n,n,n,n,n,n,x,
Cc1cccc(OCCCSc2nc3ccccc3[nH]2)c1,n,n,n,n,n,50.6,63.6,
CC(C)C[C@H](N)c1nnc(SCC(=O)Nc2ccc(Br)cc2)o1,n,n,n,n,x,n,x,
CCOc1ccccc1/C=N/NC(=O)c1nnn(-c2nonc2N)c1CN1CCCCCC1,n,n,n,n,x,n,x,
Cc1[nH]c2ccccc2c1/C=N/Nc1nc(Nc2ccc(F)cc2)nc(N2CCOCC2)n1,n,n,n,n,n,n,x,
CN(C)S(=O)(=O)c1ccc(-c2csc(N/N=C/c3ccc(O)cc3)n2)cc1,n,n,n,22.5,n,58.0,43.0,
Cc1ccc(S(=O)(=O)Nc2ccc3nc(C)sc3c2)cc1,n,n,n,n,n,68,105,
Cc1ccc(C(C)C)c(OCC(=O)NN=C2CCCC2)c1,n,n,n,n,n,n,x,
O=[N+]([O-])c1ccc(N/N=C/c2sc(N3CCOCC3)nc2-c2ccccc2)c(S(=O)(=O)Nc2ccc(Cl)cc2)c1,n,x,x,21,86,86,76,
O=C(Nc1cccc(Cl)c1)NC1CC2CCC1C2 (stereo unspecified),n,n,n,n,x,55,84,
CCn1nccc1C(=O)Nc1cc(Cl)cc(Cl)c1,n,n,n,n,n,66,75,
COc1cc(NC(=O)COc2ccccc2Cl)ccc1NC(=O)c1cccs1,n,n,n,n,x,n,x,
CC(C)c1ccc(NC(=O)N(CCc2nc3ccccc3[nH]2)C2CCCC2)cc1,n,n,n,n,n,58,81,
Cc1ccc(C(=O)OCN2C(=O)c3ccccc3C2=O)c(O)c1,n,n,n,n,x,n,x,
COc1ccc(CNC(=S)Nc2ccc(OC)cc2)cc1,n,n,n,n,n,n,x,
CC(C)n1c(-c2ccc(C(C)(C)C)cc2)n[nH]c1=S,n,n,n,n,n,68,67,
O=[N+]([O-])c1cc(Cl)cc(/C=N/NC(=S)Nc2ccc(S(=O)(=O)N3CCOCC3)cc2)c1O,n,n,n,n,n,71.5,25.8,
SMILES,aDG glyco act,UPR XBP1 act,UPR CHOP act,GRIN3A LBD mod,CHOP inhibitor,MPTP inh,MPTP counter,others
OCCNCc1ccc(OCc2ccc(Cl)cc2Cl)cc1,n,n,n,n,n,94,n,MPTP abs DR=4.2;MPTP cs DR=n
CNS(=O)(=O)c1cccc(C(=O)OCc2cc(=O)oc3c(C)c(O)ccc23)c1,n,n,n,n,x,n,x,
O=C(Nc1ccc(Cl)cc1)NC1CCCCC1,n,n,n,n,n,n,x,
CCCNC(=S)Nc1ccc(Oc2ccccc2)cc1,n,n,n,n,n,58,65,
CCc1ccc(Nc2ncc3c(n2)CC(c2ccc(OC)cc2)CC3=O)cc1 (stereo unspecified),n,n,n,n,n,n,x,
Oc1cc2ccccc2cc1-c1n[nH]c(=S)o1,n,n,n,n,n,96,71,
O=C(Nc1cccc(Cl)c1)NC1CCCCC1,n,n,n,n,n,83,73,
CCc1nc(N2CCN(C(=O)c3ccco3)CC2)c(C#N)c2c1COC(C)(C)C2,n,n,n,n,x,n,x,
CN(C)CC/C=C1\c2ccccc2Sc2ccc(Cl)cc21,n,n,n,n,n,97,n,
CCCSc1ccc([C@@H]2[C@@H]3C(=O)N(C)C(=O)[C@@H]3[C@]3(C(=O)OC)CCCN23)cc1OC,n,n,n,n,x,n,x,
COC(=O)N/N=C/c1cc(N=Nc2ccccc2)ccc1O,n,n,n,n,n,n,x,
Oc1ccccc1N=Nc1nc(-c2ccccc2)c(-c2ccccc2)[nH]1,n,n,n,n,n,76,54,
CCOc1cc(CNC2CCCC2)cc(Cl)c1OCc1ccccc1,n,n,n,n,n,68.1,n,MPTP abs DR=3.12;MPTP cs DR=48.8
COc1cccc(-c2nc(CS(=O)(=O)CC(=O)NC3CCCCCC3)c(C)o2)c1,n,n,n,n,x,n,x,
CCNc1nc(SCCOc2ccc(C)cc2)nc(N(C)C)n1,n,n,n,n,n,n,x,
O=C(CSCc1ccccc1)Nc1ccc(F)c(F)c1,n,n,n,n,n,71,63,
Cc1oc(S(=O)(=O)N2CCCCC2)cc1NC(=O)Nc1ccc(Cl)cc1,n,n,n,n,n,83.7,78.5,
Cn1c(=O)c2c(nc(NCCOc3ccc(C(C)(C)C)cc3)n2C)n(C)c1=O,n,n,n,n,n,101,n,MPTP abs DR=2.3;MPTP cs DR=36
Cc1cc(C)c(C#N)c(SCC(=O)c2cc(C)n(CCc3ccccc3)c2C)n1,n,n,n,n,n,n,x,
CC1(C)CC(c2nc(-c3ccc(Cl)cc3)cs2)CCS1 (stereo unspecified),n,n,n,n,n,78,n,MPTP abs DR=n;MPTP cs DR=58
Cc1ccc2nc(-c3ccc(NS(=O)(=O)c4ccc(F)c(F)c4)cc3)sc2c1,n,x,x,36,85,60,71,
CCOc1ccc(NC(=O)CC(=O)Nc2ccc(OCC)cc2)cc1,n,n,n,n,x,n,x,
